Measurements: ChEMBL document CHEMBL1250442, “Inhibiting gene expression at transcription start sites in chromosomal DNA with antigene RNAs” (Nat Chem Biol, 2005)
Calls of active or inactive are those of the source. The rule behind the calls is not given here.

Assays:
T47D [1] = experiment: Inhibition of PR-B gene expression in human T47D cells at 25 nM by syber green assay in presence of 10 nM estradiol; type: functional, cell-based
T47D [2] = experiment: Inhibition of PR-A mRNA gene expression in human T47D cells at 100 nM by syber green assay; type: functional
Procedure, shortened: (§1)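 T47D cells plated at 80,000/well without antibiotics two days before Oligofectamine transfection with agRNA duplex (25 or 100 nM final); medium changed at 24 h, harvest day 5 unless stated otherwise. TRIzol total RNA; PR mRNA by real-time PCR with SYBR Green: 50 °C 2 min, 95 °C 10 min, 40 cycles 95 °C 15 s/60 °C 1 min.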

T47D [3] = experiment: Inhibition of PR-A gene expression in human T47D cells at 25 nM by syber green assay in presence of 10 nM estradiol; type: functional, cell-based
T47D [4] = experiment: Inhibition of androgen receptor expression in human T47D cells after 12 days at 100 nM by syber green assay; type: functional, cell-based
Procedure, shortened: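 AR expression in T47D cells, grown in RPMI-1640 with 10% FBS, NEAA and insulin. Plated antibiotic-free two days before Oligofectamine transfection with 100 nM duplex RNA; medium replaced after 24 h. TRIzol total RNA. SYBR Green real-time PCR: 50 °C 2 min, 95 °C 10 min, 40 cycles of 95 °C 15 s and 60 °C 1 min.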

T47D [5] = experiment: Inhibition of PR-B mRNA gene expression in human T47D cells at 100 nM by syber green assay; type: functional
Procedure, shortened: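 T47D cells in RPMI-1640 with 10% FBS, NEAA, insulin, 37 °C, 5% CO2. Plated two days before transfection without antibiotics. Oligofectamine-mediated duplex RNA transfection at 100 nM final, medium changed at 24 h, harvest five days post-transfection. Total RNA extracted with TRIzol. hPR mRNA quantified by SYBR Green qPCR: 50 °C 2 min, 95 °C 10 min, then 40 cycles of 95 °C 15 s / 60 °C 1 min.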

T47D [6] = experiment: Inhibition of PR-B gene expression in human T47D cells at 25 nM by syber green assay; type: functional; procedure, shortened: as §1
T47D [7] = experiment: Inhibition of PR-A gene expression in human T47D cells at 25 nM by syber green assay; type: functional; procedure, shortened: as §1

SMILES	inhibition (T47D [1])	inhibition at 0.1 µM (T47D [2])	inhibition (T47D [3])	inhibition (T47D [4])	inhibition at 0.1 µM (T47D [5])	inhibition at 0.025 µM (T47D [6])	inhibition at 0.025 µM (T47D [7])
Cc1cn(CC(=O)N(CCNC(=O)CN(CCNC(=O)CN(CCNC(=O)CN(CCNC(=O)CN(CCNC(=O)CN(CCNC(=O)CN(CCNC(=O)CN(CCNC(=O)CN(CCNC(=O)CN(CCNC(=O)CN(CCNC(=O)CN(CCNC(=O)CN(CCNC(=O)CN(CCNC(=O)CN(CCNC(=O)CN(CCNC(=O)CN(CCNC(=O)CN(CCNC(=O)CN(CCNC(=O)CN(CCNC(=O)CN)C(=O)Cn2cnc3c(=O)[nH]c(N)nc32)C(=O)Cn2cnc3c(=O)[nH]c(N)nc32)C(=O)Cn2cnc3c(=O)[nH]c(N)nc32)C(=O)Cn2cnc3c(=O)[nH]c(N)nc32)C(=O)Cn2ccc(N)nc2=O)C(=O)Cn2cnc3c(=O)[nH]c(N)nc32)C(=O)Cn2ccc(N)nc2=O)C(=O)Cn2ccc(=O)[nH]c2=O)C(=O)Cn2cnc3c(=O)[nH]c(N)nc32)C(=O)Cn2cnc3c(=O)[nH]c(N)nc32)C(=O)Cn2cnc3c(=O)[nH]c(N)nc32)C(=O)Cn2cnc3c(N)ncnc32)C(=O)Cn2cnc3c(=O)[nH]c(N)nc32)C(=O)Cn2cnc3c(=O)[nH]c(N)nc32)C(=O)Cn2ccc(=O)[nH]c2=O)C(=O)Cn2cnc3c(=O)[nH]c(N)nc32)C(=O)Cn2cnc3c(=O)[nH]c(N)nc32)C(=O)Cn2cnc3c(N)ncnc32)C(=O)Cn2cnc3c(=O)[nH]c(N)nc32)CC(=O)NCCN(CC(=O)NCC(=O)O)C(=O)Cn2cc(C)c(=O)[nH]c2=O)c(=O)[nH]c1=O	Active	39%	Active	Active	39%	–	–
Cc1cn(CC(=O)N(CCNC(=O)CN(CCNC(=O)CN(CCNC(=O)CN(CCNC(=O)CN(CCNC(=O)CN(CCNC(=O)CN(CCNC(=O)CN(CCNC(=O)CN(CCNC(=O)CN(CCNC(=O)CN(CCNC(=O)CN(CCNC(=O)CN(CCNC(=O)CN(CCNC(=O)CN(CCNC(=O)CN(CCNC(=O)CN(CCNC(=O)CN(CCNC(=O)CN(CCNC(=O)CN(CCNC(=O)CN)C(=O)Cn2cnc3c(N)ncnc32)C(=O)Cn2cnc3c(=O)[nH]c(N)nc32)C(=O)Cn2cnc3c(=O)[nH]c(N)nc32)C(=O)Cn2ccc(N)nc2=O)C(=O)Cn2cnc3c(=O)[nH]c(N)nc32)C(=O)Cn2ccc(=O)[nH]c2=O)C(=O)Cn2ccc(=O)[nH]c2=O)C(=O)Cn2cnc3c(=O)[nH]c(N)nc32)C(=O)Cn2ccc(=O)[nH]c2=O)C(=O)Cn2ccc(=O)[nH]c2=O)C(=O)Cn2cnc3c(N)ncnc32)C(=O)Cn2cnc3c(=O)[nH]c(N)nc32)C(=O)Cn2cnc3c(N)ncnc32)C(=O)Cn2cnc3c(N)ncnc32)C(=O)Cn2cnc3c(N)ncnc32)C(=O)Cn2cnc3c(=O)[nH]c(N)nc32)C(=O)Cn2ccc(N)nc2=O)C(=O)Cn2ccc(=O)[nH]c2=O)C(=O)Cn2cnc3c(=O)[nH]c(N)nc32)CC(=O)NCCN(CC(=O)NCC(=O)O)C(=O)Cn2cc(C)c(=O)[nH]c2=O)c(=O)[nH]c1=O	Active	80%	Active	–	99%	73%	57%
Cc1cn(CC(=O)N(CCNC(=O)CN(CCNC(=O)CN(CCNC(=O)CN(CCNC(=O)CN(CCNC(=O)CN(CCNC(=O)CN(CCNC(=O)CN(CCNC(=O)CN(CCNC(=O)CN(CCNC(=O)CN(CCNC(=O)CN(CCNC(=O)CN(CCNC(=O)CN(CCNC(=O)CN(CCNC(=O)CN(CCNC(=O)CN(CCNC(=O)CN(CCNC(=O)CN(CCNC(=O)CN(CCNC(=O)CN)C(=O)Cn2cnc3c(=O)[nH]c(N)nc32)C(=O)Cn2cnc3c(=O)[nH]c(N)nc32)C(=O)Cn2ccc(N)nc2=O)C(=O)Cn2cnc3c(=O)[nH]c(N)nc32)C(=O)Cn2ccc(=O)[nH]c2=O)C(=O)Cn2ccc(=O)[nH]c2=O)C(=O)Cn2cnc3c(=O)[nH]c(N)nc32)C(=O)Cn2ccc(=O)[nH]c2=O)C(=O)Cn2ccc(=O)[nH]c2=O)C(=O)Cn2cnc3c(N)ncnc32)C(=O)Cn2cnc3c(=O)[nH]c(N)nc32)C(=O)Cn2cnc3c(N)ncnc32)C(=O)Cn2cnc3c(N)ncnc32)C(=O)Cn2cnc3c(N)ncnc32)C(=O)Cn2cnc3c(=O)[nH]c(N)nc32)C(=O)Cn2ccc(N)nc2=O)C(=O)Cn2ccc(=O)[nH]c2=O)C(=O)Cn2cnc3c(=O)[nH]c(N)nc32)C(=O)Cn2ccc(=O)[nH]c2=O)CC(=O)NCCN(CC(=O)NCC(=O)O)C(=O)Cn2cc(C)c(=O)[nH]c2=O)c(=O)[nH]c1=O	Active	< 20%	Active	–	< 20%	< 20%	< 20%
Cc1cn(CC(=O)N(CCNC(=O)CN(CCNC(=O)CN(CCNC(=O)CN(CCNC(=O)CN(CCNC(=O)CN(CCNC(=O)CN(CCNC(=O)CN(CCNC(=O)CN(CCNC(=O)CN(CCNC(=O)CN(CCNC(=O)CN(CCNC(=O)CN(CCNC(=O)CN(CCNC(=O)CN(CCNC(=O)CN(CCNC(=O)CN(CCNC(=O)CN(CCNC(=O)CN(CCNC(=O)CN(CCNC(=O)CN)C(=O)Cn2ccc(N)nc2=O)C(=O)Cn2ccc(=O)[nH]c2=O)C(=O)Cn2cnc3c(=O)[nH]c(N)nc32)C(=O)Cn2ccc(=O)[nH]c2=O)C(=O)Cn2ccc(N)nc2=O)C(=O)Cn2ccc(=O)[nH]c2=O)C(=O)Cn2cnc3c(=O)[nH]c(N)nc32)C(=O)Cn2cnc3c(=O)[nH]c(N)nc32)C(=O)Cn2ccc(N)nc2=O)C(=O)Cn2ccc(N)nc2=O)C(=O)Cn2cnc3c(N)ncnc32)C(=O)Cn2cnc3c(=O)[nH]c(N)nc32)C(=O)Cn2ccc(=O)[nH]c2=O)C(=O)Cn2ccc(N)nc2=O)C(=O)Cn2ccc(N)nc2=O)C(=O)Cn2cnc3c(N)ncnc32)C(=O)Cn2ccc(N)nc2=O)C(=O)Cn2cnc3c(N)ncnc32)C(=O)Cn2cnc3c(=O)[nH]c(N)nc32)CC(=O)NCCN(CC(=O)NCC(=O)O)C(=O)Cn2cc(C)c(=O)[nH]c2=O)c(=O)[nH]c1=O	Active	99%	Active	–	100%	55%	50%
Cc1cn(CC(=O)N(CCNC(=O)CN(CCNC(=O)CN(CCNC(=O)CN(CCNC(=O)CN(CCNC(=O)CN(CCNC(=O)CN(CCNC(=O)CN(CCNC(=O)CN(CCNC(=O)CN(CCNC(=O)CN(CCNC(=O)CN(CCNC(=O)CN(CCNC(=O)CN(CCNC(=O)CN(CCNC(=O)CN(CCNC(=O)CN(CCNC(=O)CN(CCNC(=O)CN(CCNC(=O)CN(CCNC(=O)CN)C(=O)Cn2cnc3c(N)ncnc32)C(=O)Cn2cnc3c(=O)[nH]c(N)nc32)C(=O)Cn2cnc3c(N)ncnc32)C(=O)Cn2cnc3c(=O)[nH]c(N)nc32)C(=O)Cn2cnc3c(=O)[nH]c(N)nc32)C(=O)Cn2cnc3c(N)ncnc32)C(=O)Cn2cnc3c(=O)[nH]c(N)nc32)C(=O)Cn2cnc3c(=O)[nH]c(N)nc32)C(=O)Cn2cnc3c(N)ncnc32)C(=O)Cn2cnc3c(=O)[nH]c(N)nc32)C(=O)Cn2cnc3c(=O)[nH]c(N)nc32)C(=O)Cn2ccc(N)nc2=O)C(=O)Cn2cnc3c(=O)[nH]c(N)nc32)C(=O)Cn2ccc(=O)[nH]c2=O)C(=O)Cn2ccc(=O)[nH]c2=O)C(=O)Cn2cnc3c(=O)[nH]c(N)nc32)C(=O)Cn2ccc(=O)[nH]c2=O)C(=O)Cn2ccc(=O)[nH]c2=O)C(=O)Cn2cnc3c(N)ncnc32)CC(=O)NCCN(CC(=O)NCC(=O)O)C(=O)Cn2cc(C)c(=O)[nH]c2=O)c(=O)[nH]c1=O	Active	< 20%	Active	–	< 20%	< 20%	< 20%
Cc1cn(CC(=O)N(CCNC(=O)CN(CCNC(=O)CN(CCNC(=O)CN(CCNC(=O)CN(CCNC(=O)CN(CCNC(=O)CN(CCNC(=O)CN(CCNC(=O)CN(CCNC(=O)CN(CCNC(=O)CN(CCNC(=O)CN(CCNC(=O)CN(CCNC(=O)CN(CCNC(=O)CN(CCNC(=O)CN(CCNC(=O)CN(CCNC(=O)CN(CCNC(=O)CN(CCNC(=O)CN(CCNC(=O)CN)C(=O)Cn2cnc3c(=O)[nH]c(N)nc32)C(=O)Cn2cnc3c(=O)[nH]c(N)nc32)C(=O)Cn2cnc3c(=O)[nH]c(N)nc32)C(=O)Cn2ccc(N)nc2=O)C(=O)Cn2ccc(N)nc2=O)C(=O)Cn2ccc(=O)[nH]c2=O)C(=O)Cn2ccc(N)nc2=O)C(=O)Cn2ccc(N)nc2=O)C(=O)Cn2ccc(N)nc2=O)C(=O)Cn2ccc(=O)[nH]c2=O)C(=O)Cn2cnc3c(N)ncnc32)C(=O)Cn2cnc3c(=O)[nH]c(N)nc32)C(=O)Cn2cnc3c(N)ncnc32)C(=O)Cn2cnc3c(=O)[nH]c(N)nc32)C(=O)Cn2cnc3c(=O)[nH]c(N)nc32)C(=O)Cn2cnc3c(N)ncnc32)C(=O)Cn2cnc3c(=O)[nH]c(N)nc32)C(=O)Cn2cnc3c(=O)[nH]c(N)nc32)C(=O)Cn2cnc3c(N)ncnc32)CC(=O)NCCN(CC(=O)NCC(=O)O)C(=O)Cn2cc(C)c(=O)[nH]c2=O)c(=O)[nH]c1=O	Active	< 20%	Active	–	< 20%	< 20%	< 20%
